Legend:
Beta-secretase 1 [1] = biological target: T1, Beta-secretase 1 (Homo sapiens, UniProt P56817); assay: Inhibition of human BACE1 in HEK293 cells stably co-transfected with mutant APP(swAPP751) assessed as Amyloid beta 1-40 level after 24 hrs by ELISA; assay type: cell-based
Summary of the method: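 HEK-293 cells stably expressing Swedish mutant APP (swAPP751), grown in DMEM with 10% FCS, penicillin/streptomycin and 200 µg/mL hygromycin at 37 °C, 5% CO2. Seeded 2 × 10^4 cells/well, settled overnight, washed once with fresh medium, then inhibitor added (DMSO at most 1% final). Medium collected after 24 h; secreted Aβ1–40 measured by ELISA.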

Cathepsin D = Cathepsin D (Homo sapiens, UniProt P07339); assay: Inhibition of human liver cathepsin D after 20 mins by homogeneous time resolved fluorescence assay
Chain of Cathepsin D (P07339 65-162 limits assumed): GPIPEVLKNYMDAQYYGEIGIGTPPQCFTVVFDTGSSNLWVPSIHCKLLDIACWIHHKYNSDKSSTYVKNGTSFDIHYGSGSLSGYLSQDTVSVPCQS
Chain of Cathepsin D (P07339 169-412 limits assumed): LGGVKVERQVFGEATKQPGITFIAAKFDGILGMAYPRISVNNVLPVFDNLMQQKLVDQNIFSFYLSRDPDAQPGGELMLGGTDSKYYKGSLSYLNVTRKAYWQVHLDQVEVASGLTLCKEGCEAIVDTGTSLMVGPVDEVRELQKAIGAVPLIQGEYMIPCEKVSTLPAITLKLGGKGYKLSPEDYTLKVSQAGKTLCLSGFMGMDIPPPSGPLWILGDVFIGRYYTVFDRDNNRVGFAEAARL

Beta-secretase 1 [2] = biological target: T1, Beta-secretase 1; assay: Inhibition of BACE1 after 30 mins by homogeneous time resolved fluorescence assay

T1 sequence (P56817 whole entry): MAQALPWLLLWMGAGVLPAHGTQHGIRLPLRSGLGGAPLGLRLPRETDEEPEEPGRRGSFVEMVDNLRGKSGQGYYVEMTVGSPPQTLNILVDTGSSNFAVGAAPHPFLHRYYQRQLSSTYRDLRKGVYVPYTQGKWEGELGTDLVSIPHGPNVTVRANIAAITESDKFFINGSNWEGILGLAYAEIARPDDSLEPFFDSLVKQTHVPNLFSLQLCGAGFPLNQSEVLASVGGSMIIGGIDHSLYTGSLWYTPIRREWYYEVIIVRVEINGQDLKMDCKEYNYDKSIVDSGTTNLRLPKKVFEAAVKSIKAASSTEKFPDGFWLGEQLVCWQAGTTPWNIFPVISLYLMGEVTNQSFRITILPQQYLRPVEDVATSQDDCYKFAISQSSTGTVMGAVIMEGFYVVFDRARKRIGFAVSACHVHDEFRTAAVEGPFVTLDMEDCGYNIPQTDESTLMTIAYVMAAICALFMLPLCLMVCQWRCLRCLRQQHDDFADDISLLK

SMILES	IC50 (Beta-secretase 1 [1])	IC50 (Cathepsin D)	IC50 (Beta-secretase 1 [2])
CC(C)[C@H](NC(=O)[C@H](C)C[C@H](O)[C@H](COc1cc(F)cc(F)c1)NC(=O)c1cc(C(=O)N[C@H](C)c2ccccc2)cc(N(C)S(C)(=O)=O)c1)C(=O)NCc1ccccc1	160 nM	59 nM	3.1 nM
CC(C)[C@H](NC(=O)[C@H](C)C[C@H](O)[C@H](COCc1ccccc1)NC(=O)c1cc(C(=O)N[C@H](C)c2ccccc2)cc(N(C)S(C)(=O)=O)c1)C(=O)NCc1ccccc1	1000 nM	41 nM	3.6 nM
C[C@H](C[C@H](O)[C@H](COCc1cc(F)cc(F)c1)NC(=O)c1cc(C(=O)N[C@H](C)c2ccccc2)cc(N(C)S(C)(=O)=O)c1)C(=O)NC1CC1		> 5000 nM	> 10000 nM
CC(C)[C@H](NC(=O)[C@H](C)C[C@H](O)[C@H](COCc1cc(F)cc(F)c1)NC(=O)c1cc(C(=O)N[C@H](C)c2ccccc2)cc(N(C)S(C)(=O)=O)c1)C(=O)NCc1ccccc1	4500 nM	210 nM	
CC(C)[C@H](NC(=O)[C@@H](C)C[C@H](O)[C@H](COc1cc(F)cc(F)c1)NC(=O)c1cc(C(=O)N[C@H](C)c2ccccc2)cc(N(C)S(C)(=O)=O)c1)C(=O)NCc1ccccc1	340 nM	120 nM	10 nM
CNC(=O)c1cc(C(=O)N[C@@H](COCc2cc(F)cc(F)c2)[C@@H](O)C[C@@H](C)C(=O)N[C@H](C(=O)NCc2ccccc2)C(C)C)cc(N(C)S(C)(=O)=O)c1		> 5000 nM	1260 nM
CSCC[C@H](NC(=O)[C@@H](NC(=O)OC(C)(C)C)C(C)C)C(=O)N[C@@H](COCc1cc(F)cc(F)c1)[C@@H](O)C[C@@H](C)C(=O)N[C@H](C(=O)NCc1ccccc1)C(C)C		0.63 nM	10000 nM
